SMILES strings stand for the structures. Converted amounts (≈) assume the structure as drawn. The source made the active and inactive calls. The rule behind the calls is not given here.

One data set has as its system HGC-27. The data set can be described thus: Cytotoxicity against human HGC-27 cells assessed as reduction in cell viability incubated for 72 hrs by MTT assay. Type of data set: functional, cell-based. Conditions: HGC-27, 72 h. Put shortly:
(§1)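 Cells resuspended in DMEM plus 10% FBS and seeded at 5 000 cells/well. They were incubated overnight at 37 °C in 5% CO2, then exposed to serial dilutions for 72 h at 37 °C. Medium was replaced with fresh medium containing 0.5 mg/mL MTT for 4 h, formazan dissolved in DMSO, and A540 read. Proliferation = A540 treated/control ×100%. IC50 is the concentration inhibiting proliferation by 50%.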
A general note: Tetrazolium assays rely on reduction of a dye to a coloured formazan, in cell work by metabolically active cells.
Take `COc1cc2c(cc1O)oc(=O)c1c2c(-c2ccc(O[C@H]3O[C@H](CO)[C@@H](O)[C@H](O)[C@@H]3O)c(OC)c2)c2c3cc(OC)c(O)cc3ccn21`: the half-inhibitory concentration (IC50) was 31300 nM.
The same measure, in the same setting: the figure for `COc1cc(-c2c3c4cc(OC)c(O)cc4oc(=O)c3n3ccc4cc(O[C@@H]5O[C@H](CO)[C@@H](O)[C@H](O)[C@H]5O)c(OC)cc4c23)ccc1O` is 114 nM; for `COc1cc2c(cc1O)oc(=O)c1c2c(-c2ccc(O[C@@H]3O[C@H](CO)[C@@H](O)[C@H](O)[C@H]3O)c(OC)c2)c2c3cc(OC)c(O[C@@H]4O[C@H](CO)[C@@H](O)[C@H](O)[C@H]4O)cc3ccn21` it is 27100 nM.
Regarding `COc1cc(-c2c3c4cc(OC)c(O[C@H]5O[C@H](CO)[C@@H](O)[C@H](O)[C@@H]5O)cc4oc(=O)c3n3ccc4cc(O)c(OC)cc4c23)ccc1O`, the half-maximal inhibitory concentration (IC50) amounted to 137 nM.

The next data set relates to A549. The data set can be described thus: Cytotoxicity against human A549 cells assessed as reduction in cell viability incubated for 72 hrs by MTT assay. Type of data set: functional, cell-based. Conditions: A549, 72 h. Put shortly: as §1
On to `COc1cc2c(cc1O)oc(=O)c1c2c(-c2ccc(O[C@H]3O[C@H](CO)[C@@H](O)[C@H](O)[C@@H]3O)c(OC)c2)c2c3cc(OC)c(O)cc3ccn21`, for which the IC50 is over 50000 nM.
In the case of `COc1cc(-c2c3c4cc(OC)c(O)cc4oc(=O)c3n3ccc4cc(O[C@@H]5O[C@H](CO)[C@@H](O)[C@H](O)[C@H]5O)c(OC)cc4c23)ccc1O`, the 50% inhibitory concentration (IC50) worked out at 47 nM.
On to `COc1cc2c(cc1O)oc(=O)c1c2c(-c2ccc(O[C@@H]3O[C@H](CO)[C@@H](O)[C@H](O)[C@H]3O)c(OC)c2)c2c3cc(OC)c(O[C@@H]4O[C@H](CO)[C@@H](O)[C@H](O)[C@H]4O)cc3ccn21`, for which the IC50 was determined as 13700 nM.
The same measure, in the same setting: in the case of `COc1cc(-c2c3c4cc(OC)c(O[C@H]5O[C@H](CO)[C@@H](O)[C@H](O)[C@@H]5O)cc4oc(=O)c3n3ccc4cc(O)c(OC)cc4c23)ccc1O` it was 374 nM.

Test system in another data set: not listed separately
In words: Aqueous solubility of compound in deionized water by HPLC-HRMS analysis. Particulars: buffer. It counts as physicochemical.
As to `COc1cc2c(cc1O)oc(=O)c1c2c(-c2ccc(O[C@H]3O[C@H](CO)[C@@H](O)[C@H](O)[C@@H]3O)c(OC)c2)c2c3cc(OC)c(O)cc3ccn21`, the solubility came to 0.00014 µM (≈ 0.0926 ng/mL).
On the same count and under the same terms, in the case of `COc1cc(-c2c3c4cc(OC)c(O)cc4oc(=O)c3n3ccc4cc(O[C@@H]5O[C@H](CO)[C@@H](O)[C@H](O)[C@H]5O)c(OC)cc4c23)ccc1O` it was 0.25778 µM (≈ 171 ng/mL); in that of `COc1cc2c(cc1O)oc(=O)c1c2c(-c2ccc(O[C@@H]3O[C@H](CO)[C@@H](O)[C@H](O)[C@H]3O)c(OC)c2)c2c3cc(OC)c(O[C@@H]4O[C@H](CO)[C@@H](O)[C@H](O)[C@H]4O)cc3ccn21`, 0.09675 µM (≈ 79.7 ng/mL); in that of `COc1cc(-c2c3c4cc(OC)c(O[C@H]5O[C@H](CO)[C@@H](O)[C@H](O)[C@@H]5O)cc4oc(=O)c3n3ccc4cc(O)c(OC)cc4c23)ccc1O`, 0.00037 µM (≈ 0.245 ng/mL).

The subject of another data set is MDA-MB-231. The data set can be described thus: Cytotoxicity against human MDA-MB-231 cells assessed as reduction in cell viability incubated for 72 hrs by MTT assay. Particulars: MDA-MB-231, 72 h. Type of data set: functional, cell-based. Put shortly:
as §1
On to `COc1cc2c(cc1O)oc(=O)c1c2c(-c2ccc(O[C@H]3O[C@H](CO)[C@@H](O)[C@H](O)[C@@H]3O)c(OC)c2)c2c3cc(OC)c(O)cc3ccn21`, for which the IC50 is over 50000 nM.
Same read-out and setting: in the case of `COc1cc(-c2c3c4cc(OC)c(O)cc4oc(=O)c3n3ccc4cc(O[C@@H]5O[C@H](CO)[C@@H](O)[C@H](O)[C@H]5O)c(OC)cc4c23)ccc1O` it was 32 nM.
Consider `COc1cc2c(cc1O)oc(=O)c1c2c(-c2ccc(O[C@@H]3O[C@H](CO)[C@@H](O)[C@H](O)[C@H]3O)c(OC)c2)c2c3cc(OC)c(O[C@@H]4O[C@H](CO)[C@@H](O)[C@H](O)[C@H]4O)cc3ccn21`, for which the half-inhibitory concentration (IC50) stood at 13300 nM.
On the same count and under the same terms, in the case of `COc1cc(-c2c3c4cc(OC)c(O[C@H]5O[C@H](CO)[C@@H](O)[C@H](O)[C@@H]5O)cc4oc(=O)c3n3ccc4cc(O)c(OC)cc4c23)ccc1O` it was 316 nM.

The target in the next data set is T1, DNA topoisomerase 1 (Homo sapiens) (UniProt P11387).
T1 sequence (whole entry): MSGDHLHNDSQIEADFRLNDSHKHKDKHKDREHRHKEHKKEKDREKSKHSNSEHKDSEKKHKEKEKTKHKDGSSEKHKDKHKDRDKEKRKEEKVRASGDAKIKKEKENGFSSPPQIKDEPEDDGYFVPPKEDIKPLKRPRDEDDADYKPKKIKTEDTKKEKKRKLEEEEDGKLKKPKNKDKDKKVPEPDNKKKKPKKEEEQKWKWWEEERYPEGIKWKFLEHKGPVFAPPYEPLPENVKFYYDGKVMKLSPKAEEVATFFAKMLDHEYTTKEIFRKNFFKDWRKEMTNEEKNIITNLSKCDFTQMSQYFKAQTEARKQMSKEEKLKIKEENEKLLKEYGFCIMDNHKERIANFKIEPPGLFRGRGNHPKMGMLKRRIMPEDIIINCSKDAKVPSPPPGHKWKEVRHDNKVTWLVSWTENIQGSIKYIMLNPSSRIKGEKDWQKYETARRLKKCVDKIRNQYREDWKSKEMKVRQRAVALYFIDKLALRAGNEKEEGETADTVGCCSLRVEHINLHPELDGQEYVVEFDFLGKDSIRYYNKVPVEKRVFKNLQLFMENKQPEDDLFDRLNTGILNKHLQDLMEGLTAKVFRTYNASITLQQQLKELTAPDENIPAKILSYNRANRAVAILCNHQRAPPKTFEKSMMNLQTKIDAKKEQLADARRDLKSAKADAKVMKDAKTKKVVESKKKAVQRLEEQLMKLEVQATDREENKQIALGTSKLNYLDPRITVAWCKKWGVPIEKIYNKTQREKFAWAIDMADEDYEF
The data set can be described thus: Inhibition of topoisomerase 1 (unknown origin) assessed as reduction in relaxation of supercoiled plasmid pBR322 DNA at 10 uM incubated for 30 mins by agarose gel electrophoresis.
Details: not given
The essentials: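 Reaction mix held 10X Topo I buffer, supercoiled pBR322 (250 ng), Topo I (2 U) and compound at 10 µM, incubated 37 °C for 30 min. Stopped with 10% SDS, then proteinase K digestion for 30 min. Products run on 1% agarose without stain, post-stained with 4s Green for 50 min and imaged under UV. Read-out is loss of relaxation.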
`COc1cc2c(cc1O)oc(=O)c1c2c(-c2ccc(O[C@H]3O[C@H](CO)[C@@H](O)[C@H](O)[C@@H]3O)c(OC)c2)c2c3cc(OC)c(O)cc3ccn21`: the inhibition entry was “Active”.
Same read-out and setting: the entry for `COc1cc2c(cc1O)oc(=O)c1c2c(-c2ccc(O[C@@H]3O[C@H](CO)[C@@H](O)[C@H](O)[C@H]3O)c(OC)c2)c2c3cc(OC)c(O[C@@H]4O[C@H](CO)[C@@H](O)[C@H](O)[C@H]4O)cc3ccn21` is “Active”.

The next data set has as its system HCT-116. In words: Cytotoxicity against human HCT-116 cells assessed as reduction in cell viability incubated for 72 hrs by MTT assay. Type of data set: functional, cell-based. Conditions: HCT-116, 72 h. Put shortly: as §1
In the case of `COc1cc2c(cc1O)oc(=O)c1c2c(-c2ccc(O[C@H]3O[C@H](CO)[C@@H](O)[C@H](O)[C@@H]3O)c(OC)c2)c2c3cc(OC)c(O)cc3ccn21`, the half-inhibitory concentration (IC50) was over 50000 nM.
Same read-out and setting: the figure for `COc1cc(-c2c3c4cc(OC)c(O)cc4oc(=O)c3n3ccc4cc(O[C@@H]5O[C@H](CO)[C@@H](O)[C@H](O)[C@H]5O)c(OC)cc4c23)ccc1O` is 14 nM; for `COc1cc2c(cc1O)oc(=O)c1c2c(-c2ccc(O[C@@H]3O[C@H](CO)[C@@H](O)[C@H](O)[C@H]3O)c(OC)c2)c2c3cc(OC)c(O[C@@H]4O[C@H](CO)[C@@H](O)[C@H](O)[C@H]4O)cc3ccn21` it is 5280 nM; for `COc1cc(-c2c3c4cc(OC)c(O[C@H]5O[C@H](CO)[C@@H](O)[C@H](O)[C@@H]5O)cc4oc(=O)c3n3ccc4cc(O)c(OC)cc4c23)ccc1O` it is 206 nM.

A further data set concerns HepG2. The data set can be described thus: Cytotoxicity against human HepG2 cells assessed as reduction in cell viability incubated for 72 hrs by MTT assay. Conditions: HepG2, 72 h. It counts as functional, cell-based. Put shortly: as §1
For `COc1cc2c(cc1O)oc(=O)c1c2c(-c2ccc(O[C@H]3O[C@H](CO)[C@@H](O)[C@H](O)[C@@H]3O)c(OC)c2)c2c3cc(OC)c(O)cc3ccn21`, the IC50 was over 50000 nM.
Still for that read-out and setting: the figure for `COc1cc(-c2c3c4cc(OC)c(O)cc4oc(=O)c3n3ccc4cc(O[C@@H]5O[C@H](CO)[C@@H](O)[C@H](O)[C@H]5O)c(OC)cc4c23)ccc1O` is 24 nM.
For the compound `COc1cc2c(cc1O)oc(=O)c1c2c(-c2ccc(O[C@@H]3O[C@H](CO)[C@@H](O)[C@H](O)[C@H]3O)c(OC)c2)c2c3cc(OC)c(O[C@@H]4O[C@H](CO)[C@@H](O)[C@H](O)[C@H]4O)cc3ccn21`, the half-inhibitory concentration (IC50) turned out to be 40100 nM.
The same measure, in the same setting: the figure for `COc1cc(-c2c3c4cc(OC)c(O[C@H]5O[C@H](CO)[C@@H](O)[C@H](O)[C@@H]5O)cc4oc(=O)c3n3ccc4cc(O)c(OC)cc4c23)ccc1O` is 570 nM.

By IC50 is commonly meant the concentration needed to halve the response being measured. The solubility is how much of the substance goes into solution per volume. A higher solubility goes with a readily soluble substance.

Values taken from ChEMBL document CHEMBL4732207, “Design, Synthesis and Structure-Activity Relationship Studies of Glycosylated Derivatives of Marine Natural Product Lamellarin D” (Eur J Med Chem, 2021).
